Hits are enriched below; roughly 3.7% of the tested compounds scored in any of these assays.
GPR7 antagonist: human neuropeptides B/W receptor 1 antagonism; P48145; GPR7-expressing cells, fluorescence antagonist assay; inhibition, % at 4.4 µM; actives 1.1% (n = 290,000); AID 1861; in the data active = inhibition above about 16%, passing the limit was not always enough;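 note: cells stimulated with the agonist NPW; 0% = agonist with vehicle and 100% = vehicle without agonist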
EP2 modulator: modulators of human EP2 prostaglandin E2 receptor. EP2-expressing cells, cAMP HTRF FRET, PGE2 co-stimulation. induction, % at 25 µM. actives 0.83% (n = 260,000). AID 940;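 active = compounds whose cAMP rise, as percent of the full-agonist control response, exceeds 60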;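 note: rat C6 glioma line stably carrying human EP2 under a CMV promoter; the protocol text gives 20 µM as final concentration; 100% = response of wells given 1 µM PGE2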
Target sequence (P43116 whole entry, looked up): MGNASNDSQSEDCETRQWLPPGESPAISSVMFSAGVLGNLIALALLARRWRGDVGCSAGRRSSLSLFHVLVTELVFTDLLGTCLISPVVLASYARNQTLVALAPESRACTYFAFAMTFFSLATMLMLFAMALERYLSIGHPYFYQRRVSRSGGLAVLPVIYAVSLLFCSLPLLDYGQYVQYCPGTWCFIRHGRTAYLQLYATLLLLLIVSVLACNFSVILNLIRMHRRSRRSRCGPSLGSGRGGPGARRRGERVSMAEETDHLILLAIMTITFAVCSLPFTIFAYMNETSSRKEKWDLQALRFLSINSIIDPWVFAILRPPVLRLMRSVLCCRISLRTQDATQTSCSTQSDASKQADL
OX1R antag-1: blocks the human orexin 1 receptor; AID 485270; actives 1.8% (n = 330,000); inhibition, % at 6.6 µM; OX1R-expressing cells, FRET antagonist read-out; O43613; in the data active = inhibition mostly above about 38%, no sharp cut-off; inactive = mostly below about 40%;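 note: 0% = agonist challenge alone and 100% = reference antagonist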
OX1R antag-2: blocks the human orexin 1 receptor; O43613; CHO/OX1R cells, Fluo-8 calcium fluorescence, orexin A; inhibition, % at 5 µM; actives 0.43% (n = 330,000); AID 434989;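 active = inhibition above its plate's threshold, mean inhibition of all tested compounds on the plate plus 3 SD, cut at about 37% in these data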;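 note: 0% = orexin A challenge wells and 100% = SB-334867-A antagonist wells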
CHO parental Ca: counter-screen: ATP calcium response change in parental CHO cells; parental CHO-K1, ATP-induced calcium, Fluo-8 fluorescence; inhibition, % at 5.6 µM; actives 0.63% (n = 330,000); AID 463079;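 active = inhibition above that plate's mean sample inhibition plus 3 SD, cut at about 26% in these data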;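 note: 0% = ATP-challenged DMSO wells and 100% = DMSO wells without ATP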
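Material – parental CHO cells · Reagent – ATP stimulus · Compound – single nominal dose of 5.6 µM per compound · Detection – Fluo-8 fluorescence · Read-out basis – percent inhibition of calcium signal · Controls – ATP-challenged DMSO wells low, unchallenged DMSO wells high · Repeats – no replicates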
PGE2 EP2 inh: inhibitors of human EP2 prostaglandin E2 receptor | P43116 | C6 glioma cells expressing human EP2, cAMP TR-FRET; cells stimulated with saturating PGE2 | inhibition, % at 25 µM | actives 0.52% (n = 260,000) | AID 1422;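 active = percent inhibition above 40 after rounding to a whole number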;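 note: rat C6 glioma host cells with rolipram phosphodiesterase inhibitor present; the protocol text gives 20 µM as final concentration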
An asterisk follows results filed as active.

Screening COC(=O)c1cc(S(=O)(=O)N2CCOCC2)c(Cl)cc1N1CCOCC1 returned GPR7 antagonist -6, EP2 modulator 7, OX1R antag-1 5, OX1R antag-2 -8, CHO parental Ca 0 and PGE2 EP2 inh 3.
CC1CCN(Cc2nc(-c3ccccc3)no2)CC1 was read as GPR7 antagonist -7, EP2 modulator 19, OX1R antag-1 10, OX1R antag-2 -13, CHO parental Ca -7 and PGE2 EP2 inh 2.
Cc1c(Cl)ccc2sc(NC(=O)C3CC3)nc12 was read as GPR7 antagonist 4, OX1R antag-1 44*, OX1R antag-2 -20 and CHO parental Ca 3.
COc1ccc(C2=C(N)c3ccccc3C2=O)cc1 was read as GPR7 antagonist 10, EP2 modulator 1, OX1R antag-1 45*, OX1R antag-2 0, CHO parental Ca 3 and PGE2 EP2 inh 5.
O=C(COc1ccc(-c2ccccc2)cc1)Nc1cccnc1 was read as OX1R antag-1 23, OX1R antag-2 58* and CHO parental Ca 27*.
O=C1C=CC(=O)N1CCNc1ncc(C(F)(F)F)cc1Cl was read as GPR7 antagonist -9, EP2 modulator -50 and PGE2 EP2 inh 101*.
CCOc1cc(N2CCOCC2)c(OCC)cc1NC(=O)c1cc(-c2ccco2)nc2ccccc12 was read as GPR7 antagonist -2, EP2 modulator -15, OX1R antag-1 37*, OX1R antag-2 -1, CHO parental Ca 8 and PGE2 EP2 inh 7.
`CN(NS(=O)(=O)c1ccc(Br)cc1)c1nc(C(F)(F)F)nc2ccccc12` gave GPR7 antagonist -2, EP2 modulator -65, OX1R antag-1 63*, OX1R antag-2 -17, CHO parental Ca 17 and PGE2 EP2 inh 11.
For NC(=O)CC(NC(=O)Cc1ccc(Br)cc1)c1ccc(NCCc2cccc(F)c2)c([N+](=O)[O-])c1 (centres undefined) the results were EP2 modulator -18, OX1R antag-1 7, OX1R antag-2 7, CHO parental Ca 7 and PGE2 EP2 inh 11.
O=C(OCc1nnc(-c2ccc([N+](=O)[O-])cc2)o1)C1CCN(C(=O)c2ccc(F)cc2)CC1 was read as OX1R antag-1 38*, OX1R antag-2 6 and CHO parental Ca -14.
`COc1ccc(NC(=O)CCC(=O)c2cccs2)cc1S(=O)(=O)Nc1ccc(Cl)cc1` gave GPR7 antagonist 6, EP2 modulator -23, OX1R antag-1 11, OX1R antag-2 -3, CHO parental Ca 2 and PGE2 EP2 inh 10.
O=P(CCCCCCCCCP(=O)(c1ccccc1)c1ccccc1)(c1ccccc1)c1ccccc1 was read as GPR7 antagonist -3, EP2 modulator 20, OX1R antag-1 26, OX1R antag-2 86*, CHO parental Ca 100* and PGE2 EP2 inh 8.
COc1ccc(-c2nc(-c3cccc(C)c3)no2)cc1OC was read as GPR7 antagonist -5, EP2 modulator -66, OX1R antag-1 28, OX1R antag-2 14, CHO parental Ca -19 and PGE2 EP2 inh 15.
C#CCn1c(S(=O)(=O)Cc2ccc(OC)cc2)nc(-c2ccccc2)c1-c1ccccc1 was read as GPR7 antagonist 25, EP2 modulator 45, OX1R antag-1 58*, OX1R antag-2 -8, CHO parental Ca -23 and PGE2 EP2 inh -1.
Screening O=C(NN1CCOCC1)c1cc(-c2ccncc2)nc2ccccc12 returned GPR7 antagonist -12, EP2 modulator 19, OX1R antag-1 26, OX1R antag-2 -12, CHO parental Ca -4 and PGE2 EP2 inh 2.
`CC(=O)N1CCN(C(=O)C(Cc2ccccc2)NC(=O)c2ccccc2)CC1` (centres undefined) gave OX1R antag-1 5, OX1R antag-2 11 and CHO parental Ca 1.
Cn1c(NC(=O)c2cccnc2)nc2ccccc21 was read as GPR7 antagonist -21, EP2 modulator 17, OX1R antag-1 25, OX1R antag-2 -10, CHO parental Ca -8 and PGE2 EP2 inh 52*.
O=C(O)CCN1C(=O)/C(=C2\C(=O)N(Cc3ccc(F)cc3)c3ccccc32)SC1=S was read as GPR7 antagonist 15, OX1R antag-1 7, OX1R antag-2 2 and CHO parental Ca 2.
`O=C(Nc1nnc(-c2ccc3c(c2)CCCC3)o1)c1ccc(Cl)cc1Cl` gave GPR7 antagonist -12, EP2 modulator -5, OX1R antag-1 55*, OX1R antag-2 5, CHO parental Ca -5 and PGE2 EP2 inh 16.
`COCCN=c1scc(-c2ccco2)n1/N=C/c1ccc(O)c(O)c1O` gave GPR7 antagonist -4, EP2 modulator -38, OX1R antag-1 20, OX1R antag-2 -10, CHO parental Ca 8 and PGE2 EP2 inh 9.
`COc1ccc(-n2c(=O)cc(N3CCN(Cc4ccccc4)CC3)[nH]c2=O)cc1` gave GPR7 antagonist 18*, EP2 modulator 14, OX1R antag-1 13, OX1R antag-2 -13, CHO parental Ca -9 and PGE2 EP2 inh 5.
Screening COC(=O)c1cc2sccc2n1Cc1ccc(C)cc1 returned GPR7 antagonist -20, EP2 modulator 64*, OX1R antag-1 0, OX1R antag-2 2, CHO parental Ca -17 and PGE2 EP2 inh 4.
`O=C(O)[C@@H]1[C@H](C(=O)Nc2cccc3cccnc23)[C@@H]2CC[C@H]1O2` gave EP2 modulator -54 and PGE2 EP2 inh 58*.
Screening Cc1cc(C(=O)COc2ccc(Cl)cc2Br)c(C)n1C returned GPR7 antagonist 8, EP2 modulator -29, OX1R antag-1 4, OX1R antag-2 -7, CHO parental Ca 26* and PGE2 EP2 inh 2.
For CCCc1nc2ccccc2c(=O)n1-c1c(C)n(C)n(-c2ccccc2)c1=O the results were GPR7 antagonist -12, EP2 modulator 34, OX1R antag-1 8, OX1R antag-2 -2, CHO parental Ca -7 and PGE2 EP2 inh 13.
Screening CN(C)S(=O)(=O)Oc1cccc(C(=O)Nc2ccc(Cl)c(Cl)c2)c1 returned GPR7 antagonist -4, EP2 modulator -63, OX1R antag-1 53, OX1R antag-2 23, CHO parental Ca 9 and PGE2 EP2 inh 40*.
Screening Cc1nnc(N/N=C/c2cccc(C(F)(F)F)c2)n1N returned GPR7 antagonist -9, OX1R antag-1 22, OX1R antag-2 -1 and CHO parental Ca -9.
Cc1cc(C(=O)O)ccc1NCc1cccnc1 was read as GPR7 antagonist 5, OX1R antag-1 22, OX1R antag-2 5 and CHO parental Ca -17.
`O=C1C(=Cc2cccnc2)C(=O)c2ccccc21` gave EP2 modulator -117 and PGE2 EP2 inh 42*.
Screening CCc1cc(Cn2nc(-c3ccccc3)cc2C(=O)NCCOC)on1 returned OX1R antag-1 11, OX1R antag-2 -5 and CHO parental Ca -3.
For Cc1ccc(S(=O)(=O)N2CCCC(C(=O)NNCC(=O)Nc3cc(F)ccc3F)C2)cc1 (centres undefined) the results were GPR7 antagonist -1, EP2 modulator -20, OX1R antag-1 19, OX1R antag-2 -20, CHO parental Ca -29 and PGE2 EP2 inh 11.
`CC1CC(C)CN(CCOc2ccccc2-c2ccccc2)C1` (centres undefined) gave GPR7 antagonist 25*, EP2 modulator 22, OX1R antag-1 7, OX1R antag-2 -2, CHO parental Ca 2 and PGE2 EP2 inh 8.

Screens (PubChem)
